zVAD death inh = blocks zVAD induced death of L929 cells. L929 zVAD necroptosis rescue, ATP luminescence, 24 h; with zVAD 60 µM. viability rescue, % at 10 µM. hit rate 0.38% among 220,000;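 active = activation, scaled between plate controls, above about 75%, limit read from the data; inactive = activation under that limit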;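 also: 0% = zVAD with DMSO and 100% = DMSO alone without zVAD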
RBBP9 inhibitor = inhibitors of human serine hydrolase RBBP9; O75884; recombinant RBBP9, FP-Rh probe fluorescence polarization; inhibition, % at 7.94 µM; hit rate 0.2% among 220,000; AID 1515;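 active = inhibition above the campaign mean of all tested compounds plus 3 SD, cut at about 14% in these data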;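 also: plate controls were DMSO wells with RBBP9 for no effect and wells lacking RBBP9 protein for full effect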
Target sequence (O75884 whole entry, looked up): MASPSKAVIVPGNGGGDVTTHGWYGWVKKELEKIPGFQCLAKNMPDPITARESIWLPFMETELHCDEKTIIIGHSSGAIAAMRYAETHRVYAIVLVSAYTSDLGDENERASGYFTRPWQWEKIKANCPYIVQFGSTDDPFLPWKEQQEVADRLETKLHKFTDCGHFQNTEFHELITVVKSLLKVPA
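System: RBBP9 protein | Quantity: 2.5 µM RBBP9 dispensing solution, before mixing | Reagent: FP-Rh probe, 375 nM dispensing solution | Timing: Enzyme-compound preincubation 30 min, then probe labeling 45 min, 25 °C | Measured by: Fluorescence polarization | Read-out: % inhibition | Replication: One well per compound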
M18AAP inhibitor = PfM18AAP enzyme inhibition; recombinant PfM18AAP, H-Glu-NHMec fluorogenic cleavage; inhibition, % at 7.35 µM; hit rate 1.2% among 290,000; AID 1822;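 active = inhibition above the campaign mean inhibition over all tested compounds plus 3 SD, cut at about 28% in these data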;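 also: 0% = plate median of test compound wells and 100% = 2 mM ZnCl2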
Wee1 degr inh = blocks degradation of human Wee1 kinase. reporter increase, % at 5 µM. HeLa Luc-Wee1K328M stability, luciferase luminescence; 100% = proteasome inhibitor MG132 effect. hit rate 1.2% among 220,000. P30291. AID 1321;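 active = activation above the mean of all tested compounds plus 3 SD, set per screening run, cut at about 8.8% in these data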;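 also: cells exposed to compound for 20 h before luminescence read; 0% = DMSO alone and 100% = MG132 at 30 µM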
p97 inhibitor = inhibitors of human p97 ATPase; P55072; recombinant p97 ATPase, Kinase-Glo ATP luminescence, 3 h; inhibition, % at 8 µM; hit rate 0.42% among 220,000; AID 1481; in the data active = inhibition above about 15%;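 also: 0% = DMSO vehicle and 100% = wells lacking enzyme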
TNF death inh = TNF-alpha cell death inhibition in Jurkat FADD-/- cells; Jurkat FADD-/- TNF necroptosis rescue, ATP luminescence, 24 h; 0 = TNF only, 100 = no-TNF cells; activation (protection from cell death), % at 10 µM; hit rate 0.068% among 220,000; AID 463075;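 active = activation, meaning protection from cell death, of at least 50% relative to plate controls; inactive = activation below 50%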;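 also: necroptosis triggered by 40 ng/mL TNF-alpha added together with compound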
RBBP9 inh conf = human RBBP9 inhibition, confirmation; shares compounds with RBBP9 inhibitor; recombinant RBBP9, FP-Rh probe fluorescence polarization; inhibition, % at 7.94 µM; hit rate 36% among 410; AID 1537;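 active = inhibition above the hit cutoff derived for the primary screen, cut at about 15% in these data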;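 also: 0% = RBBP9 with DMSO and 100% = wells lacking RBBP9 protein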
Active calls of the source: *; . = no result shown. In the library only some 2.7% were active in any assay of this set; here they are far more common.

SMILES	zVAD death inh	RBBP9 inhibitor	M18AAP inhibitor	Wee1 degr inh	p97 inhibitor	TNF death inh	RBBP9 inh conf
Cc1ccccc1NC(=O)C(C)n1c2ccccc2c2nc(=O)cc(C)n21 (centres undefined)	0	-7	0	3	4	5	.
O=C(/C=N/O)Nc1ccc2sc3ccccc3c2c1	5	53*	5	-5	12	-7	72*
Cc1ccnc(NC(=S)NC(=O)/C=C/c2ccc(Cl)cc2)c1	0	-6	1	3	9	2	.
COc1ccc(NC(=S)NCc2ccco2)c(OC)c1	1	17*	15	7	-5	-2	9
COC(=O)CCCC(=O)N1CCC(CCC(=O)NCc2ccc(F)cc2)CC1	.	.	-16	.	.	.	.
CCCC(=O)n1nc(-c2ccc(C)cc2)nc1NCc1ccco1	14	17*	-15	10*	-3	1	9
COc1cccc(/C=N/n2c(N)c(S(=O)(=O)c3cccs3)c3nc4ccccc4nc32)c1OC	0	-1	1	-4	8	-10	.
COc1ccc(OC)c(/C=C/C(=O)Nc2ccc3c(c2)CCC3)c1	12	-13	1	4	2	4	.
O=C(Nc1ccccc1F)Nc1ccc([N+](=O)[O-])cc1Cl	-1	5	0	-3	3	14	.
CC1=NNC(=O)C1C(c1ccc(Cl)cc1)C(C#N)C#N (centres undefined)	0	22*	-2	1	9	-5	-1
COCCNC(=O)C(NC(=O)C1CCC(C)CC1)C(C)C (centres undefined)	0	0	-2	-1	5	1	.
Cc1ccc(NC2c3ncccc3C(=O)N2c2ccccc2C)cc1C (centres undefined)	0	18*	29*	0	-1	-1	24*
COC(=O)c1ccc(N2C(=O)CC(N3CCN(c4ccccc4)CC3)C2=O)cc1 (centres undefined)	3	21*	13	1	-3	2	10
O=C1CSC(=S)N1/N=C/c1ccc(O)c(O)c1O	0	15*	68*	6	4	-6	27*
COc1ccccc1-c1nnc(SC(C)C(=O)O)n1-c1ccccc1 (centres undefined)	15	0	1	1	2	-1	.
CCCCN(C(=O)c1cc2ccccc2o1)c1c(N)n(CC(C)C)c(=O)[nH]c1=O	.	20*	6	6	0	0	0
Cc1ccc(C(=O)C[n+]2cc(-c3ccc(C)cc3)n3c2CCCCC3)cc1	0	21*	8	2	4	-15	3
CCOC(=O)c1c(-c2ccccc2)oc2ccc(OC(C)C(=O)O)cc12 (centres undefined)	0	-5	-1	-1	-2	2	.
COc1ccc2nc(NC(=O)C3CCN(S(=O)(=O)c4cnc[nH]4)CC3)sc2c1	72	-3	4	-1	5	4	.
Cc1cc(C)c(S(=O)(=O)N2CCCC(C(=O)NCc3ccncc3)C2)c(C)c1 (centres undefined)	.	.	-7	.	.	.	.
CCn1c(=O)n(CC)c2cc(N3CCCC3)c(NC(=O)c3cccc(C)c3)cc21	.	.	27	.	.	.	.
Cc1nnc(Sc2cc(NCCCO)c([N+](=O)[O-])c3nonc23)s1	25	22*	-56	1	6	-18	30*
O=C(Oc1cccc([N+](=O)[O-])c1)N1CCCCC1	0	16*	18	-1	2	5	2
COc1ccc(-c2[nH]c(-c3ccccc3)nc2SCC(=O)Nc2nccs2)cc1	8	26*	3	0	8	3	13
COc1ccc(-c2cc(O)cc(O)c2)cc1	0	35*	13	2	2	-1	5
SMILES	zVAD death inh	RBBP9 inhibitor	M18AAP inhibitor	Wee1 degr inh	p97 inhibitor	TNF death inh	RBBP9 inh conf
CCCCCc1nnc(NC(=O)NS(=O)(=O)c2ccc(C)cc2)s1	.	.	-5	.	.	.	.
Cc1ccc(S(=O)(=O)N(C(=O)c2ccco2)c2cc3sc(=O)oc3c3ccccc23)cc1	1	40*	-18	-1	8	-5	5
COc1cc(/C=N/Nc2ccc(F)cc2F)cc(OC)c1O	0	17*	6	3	4	-2	53*
CCC[N+]1(CC#CC(O)(c2ccccc2)C2CCCCC2)CCCCC1 (centres undefined)	0	15*	9	3	2	1	39*
O=C(c1cccs1)N1CCN(c2ncc(Br)cn2)CC1	0	0	-2	-2	6	1	.
Cc1ccc(C)n1-c1ccc(N2CCOCC2)c([N+](=O)[O-])c1	0	16*	16	1	3	-4	9
O=C1C2CC=CCC2C(=O)N1Cc1ccccc1 (centres undefined)	.	19*	14	0	1	22	9
O=C(CN1CCNCC1)Nc1ccc(Oc2ccccc2)cc1	0	15*	-13	-2	-8	0	24*
CCN(CC)C(=O)C(=O)c1cccn1-c1ccccc1C#N	1	21*	-32	1	1	-1	7
CC1(C)CC(=O)C/C(=N/Nc2nc3ccccc3s2)C1	0	-1	9	-1	-2	2	.
Cc1nc2cc(NC(=O)N(C)c3ccc4ccccc4c3)ccc2o1	0	16*	25	0	8	-2	5
Cn1cnc(S(=O)(=O)Nc2ccc(OC(F)(F)F)cc2)c1	0	0	4	1	3	-1	.
O=C(NN=C1CCCC1)c1cc(Br)ccc1O	.	.	-1	.	.	.	.
Cc1ccc(S(=O)(=O)N(C)C)cc1-n1c(SCC(=O)Nc2ccc(F)cc2)nc2ccccc2c1=O	0	-10	1	0	7	4	.
Cc1cc(O)ccc1Nc1nc2ccccc2nc1Nc1ccc(O)cc1C	6	21*	-6	-2	14	-3	11
COc1ccccc1CNC(=O)CCS(=O)(=O)c1ccc2c(c1)CCN2C(C)=O	.	.	-2	.	.	.	.
O=C(N/N=C/C1CC2C=CC1C2)c1ccccc1O (centres undefined)	0	-5	14	-1	7	1	.
COc1ccc2[nH]c3c(NCCC4=CCCCC4)ncnc3c2c1	2	15*	1	2	2	-5	30*
Cc1ccc(C(=O)N/C(=C/c2ccccc2)C(=O)NCC2CCCO2)cc1 (centres undefined)	0	1	0	2	-2	-1	.
